The record followed here is ChEMBL document CHEMBL1150956, “Antitubercular natural products: berberine from the roots of commercial Hydrastis canadensis powder. Isolation of inactive 8-oxotetrahydrothalifendine, canadine, beta-hydrastine, and two new quinic acid esters, hycandinic acid esters-1 and -2” (1998).

Active and inactive are the calls of the source.

The test system of experiment [1] is Staphylococcus aureus. Nature of the experiment: Antimicrobial activity against Staphylococcus aureus ATCC 13709 at 1000 ug/ml. The class given is functional, organism-based.
Experiment [2] relates to Mycolicibacterium smegmatis. Kind of experiment: Antimicrobial activity against Mycobacterium smegmatis ATCC 607 at 1000 ug/ml. The class given is functional, organism-based.
The test system of experiment [3] is Candida albicans. Nature of the experiment: Antimicrobial activity against Candida albicans ATCC 10231 at 1000 ug/ml. The class given is functional, organism-based.
Experiment [4] has as its system Staphylococcus aureus. Nature of the experiment: Antimicrobial activity against Staphylococcus aureus ATCC 13709. In kind it is functional.
The subject of experiment [5] is Escherichia coli. Kind of experiment: Antimicrobial activity against Escherichia coli ATCC 9637. The class given is functional.
The subject of experiment [6] is Salmonella enterica subsp. enterica serovar Gallinarum. Kind of experiment: Antimicrobial activity against Salmonella gallinarum ATCC 9184. The class given is functional.
Experiment [7] concerns Klebsiella pneumoniae. Kind of experiment: Antimicrobial activity against Klebsiella pneumoniae ATCC 10031. In kind it is functional.
Experiment [8] deals with Mycolicibacterium smegmatis. Kind of experiment: Antimicrobial activity against Mycobacterium smegmatis ATCC 607. In kind it is functional.
Experiment [9] has as its system Candida albicans. Nature of the experiment: Antimicrobial activity against Candida albicans ATCC 10231. In kind it is functional.
Experiment [10] relates to Pseudomonas aeruginosa. Kind of experiment: Antimicrobial activity against Pseudomonas aeruginosa ATCC 27853. The class given is functional.
For experiment [11], the system named is Mycobacterium intracellulare. Kind of experiment: Antimicrobial activity against recombinant Mycobacterium intracellular expressing pMV361 lux after 3 days by luciferase assay. In kind it is functional. The following applies: 72 h. The method in brief: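 Recombinant M. intracellulare pMV361 lux at about 5e5 cfu/mL final, in Middlebrook 7H9 broth with compound at 0.1–50 µg/mL; no-drug 1% DMSO growth controls. Incubated at 36 °C in ambient air. 100 µL culture plus 100 µL of 1 mM luciferin, read as RLU at day 0 (within 30 min) and after 3 days.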

In experiment [12] the test system is Klebsiella pneumoniae. Nature of the experiment: Antimicrobial activity against Klebsiella pneumoniae ATCC 10031 at 1000 ug/ml. The class given is functional, organism-based.
Experiment [13] relates to Escherichia coli. Nature of the experiment: Antimicrobial activity against Escherichia coli ATCC 9637 at 1000 ug/ml. The class given is functional, organism-based.
The subject of experiment [14] is Salmonella enterica subsp. enterica serovar Gallinarum. Nature of the experiment: Antimicrobial activity against Salmonella gallinarum ATCC 9184 at 1000 ug/ml. In kind it is functional, organism-based.
Experiment [15] relates to Pseudomonas aeruginosa. Kind of experiment: Antimicrobial activity against Pseudomonas aeruginosa ATCC 27853 at 1000 ug/ml. The class given is functional, organism-based.

Regarding `CCCCOC(=O)[C@@]1(O)CC(OC(C)=O)[C@H](OC(=O)/C=C/c2ccc(OC(C)=O)c(OC)c2)[C@H](OC(C)=O)C1` (some centres not stated), the result (with Staphylococcus aureus [1]; in [2]; with Candida albicans [3]) was inactive.
Usually MIC stands for the smallest concentration in the dilution series that meets the test's criterion for growth inhibition. As for `CN[C@@H]1[C@H](O[C@H]2[C@H](O[C@H]3[C@H](O)[C@@H](O)[C@H](N=C(N)N)[C@@H](O)[C@@H]3N=C(N)N)O[C@@H](C)[C@]2(O)C=O)O[C@@H](CO)[C@H](O)[C@H]1O.CN[C@@H]1[C@H](O[C@H]2[C@H](O[C@H]3[C@H](O)[C@@H](O)[C@H](N=C(N)N)[C@@H](O)[C@@H]3N=C(N)N)O[C@@H](C)[C@]2(O)C=O)O[C@@H](CO)[C@H](O)[C@H]1O.O=S(=O)(O)O.O=S(=O)(O)O.O=S(=O)(O)O` [STREPTOMYCIN SULFATE], the MIC against Staphylococcus aureus [4] was 6.25 µg/mL; against Escherichia coli [5], 6.25 µg/mL; in [6] it was 50 µg/mL; in the experiment with Klebsiella pneumoniae [7], 1.56 µg/mL; in experiment [8], 1.56 µg/mL; against Candida albicans [9] it was over 100 µg/mL. This compound had an MIC against Pseudomonas aeruginosa [10] of 25 µg/mL.
As for `COc1c(OC(C)=O)ccc2c1C(=O)N1CCc3cc4c(cc3C1C2)OCO4` (configuration not stated), the MIC in experiment [11] is over 50 µg/mL. The result (with Staphylococcus aureus [1]; in the experiment with Klebsiella pneumoniae [12]; in [2]; with Candida albicans [3]) was inactive.
Regarding `COc1ccc2c(c1OC)CN1CCc3cc4c(cc3[C@@H]1C2)OCO4` [CANADINE], in [11], the MIC is over 50 µg/mL. The outcome (with Staphylococcus aureus [1]; with Klebsiella pneumoniae [12]; in experiment [2]; in the experiment with Candida albicans [3]) was inactive.
For the compound `COc1ccc2cc3[n+](cc2c1OC)CCc1cc2c(cc1-3)OCO2.[Cl-]` [BERBERINE CHLORIDE], the MIC against Staphylococcus aureus [4] is 50 µg/mL; with Klebsiella pneumoniae [7] it was 100 µg/mL; in [8], 25 µg/mL; in the experiment with Candida albicans [9], 100 µg/mL; in [11], 200 µg/mL.
In the case of `COc1ccc2c(c1OC)C(=O)N1CCc3cc4c(cc3C1C2)OCO4` (configuration not stated), in experiment [11], the MIC is over 50 µg/mL. Also, the outcome (in the experiment with Staphylococcus aureus [1]; with Klebsiella pneumoniae [12]; in experiment [2]; in the experiment with Candida albicans [3]) was inactive.
`COc1ccc2c(c1OC)C(=O)O[C@@H]2C1c2cc3c(cc2CCN1C)OCO3` (some centres not stated): the result (with Staphylococcus aureus [1]; in the experiment on Escherichia coli [13]; in experiment [14]; with Klebsiella pneumoniae [12]; in [2]; in the experiment on Candida albicans [3]) was inactive. In addition, the result in the experiment on Pseudomonas aeruginosa [15] was inactive.
Turning to `CCCCOC(=O)[C@@]1(O)CC(OC(=O)/C=C/c2ccc(OC(C)=O)c(OC)c2)[C@H](OC(C)=O)[C@H](OC(C)=O)C1` (some centres not stated), the outcome (with Staphylococcus aureus [1]; in [2]; with Candida albicans [3]) was inactive.
Consider `CCCCOC(=O)[C@@]1(O)CC(OC(=O)/C=C/c2ccc(O)c(OC)c2)[C@H](O)[C@H](O)C1` (some centres not stated), for which the outcome (in the experiment on Staphylococcus aureus [1]; in experiment [2]; with Candida albicans [3]) was inactive.
In the case of `CCCCOC(=O)[C@@]1(OC(C)=O)CC(OC(C)=O)[C@H](OC(=O)/C=C/c2ccc(OC(C)=O)c(OC)c2)[C@H](OC(C)=O)C1` (some centres not stated), the outcome (in the experiment with Staphylococcus aureus [1]; in [2]; in the experiment on Candida albicans [3]) was inactive.
For `COc1c(O)ccc2c1C(=O)N1CCc3cc4c(cc3C1C2)OCO4` (configuration not stated), the MIC in experiment [11] was over 50 µg/mL. Also, the result (in the experiment with Staphylococcus aureus [1]; in the experiment with Klebsiella pneumoniae [12]; in experiment [2]; with Candida albicans [3]) was inactive.
As to `CCCCOC(=O)[C@@]1(OC(C)=O)CC(OC(=O)/C=C/c2ccc(OC(C)=O)c(OC)c2)[C@H](OC(C)=O)[C@H](OC(C)=O)C1` (some centres not stated), the outcome (in the experiment on Staphylococcus aureus [1]; in experiment [2]; with Candida albicans [3]) was inactive.
On to `CCCCOC(=O)[C@@]1(O)CC(O)[C@H](OC(=O)/C=C/c2ccc(O)c(OC)c2)[C@H](O)C1` (some centres not stated), for which the outcome (in the experiment on Staphylococcus aureus [1]; in experiment [2]; in the experiment with Candida albicans [3]) was inactive.
